Assay [1] in a line: Antioxidant activity assessed as DPPH free radical scavenging activity after 30 mins. The format is functional. In a few lines:
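DPPH (0.05 mM in methanol) mixed with equal volume of compound (DMSO solution diluted in methanol), kept in dark at room temperature 30 min; absorbance at 517 nm, methanol control, ascorbic acid positive control. IC50 = concentration giving 50% of maximum scavenging; mean ± SD of independent triplicate experiments.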
(In general: Loss of DPPH colour is used to gauge radical scavenging.)

The test system of assay [2] is HeLa. The assay can be described thus: Prooxidant activity in human HeLa cells assessed as increase in H2O2-induced reactive oxygen species at 10 uM preincubated for 24 hrs followed by H2O2 addition and measured after 30 mins by dichlorofluorescein dye-based flow cytometric method. The class given is functional, cell-based. In short, it runs like this: (§1)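 HeLa cells pretreated 24 h with 10 μM compound, washed, loaded with 30 μM DCFH-DA in PBS 45 min at 37 °C. One portion read directly (endogenous ROS); other portion exposed to 10 mM H2O2 30 min at 37 °C. DCF green fluorescence by flow cytometry, 20 000 events per sample; mean ± SD of two independent experiments.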

The test system of assay [3] is HeLa. Put plainly: Antioxidant activity in human HeLa cells assessed as decrease in reactive oxygen species at 10 uM after 24 hrs by dichlorofluorescein dye-based flow cytometric method. The class given is functional, cell-based. In short, it runs like this:
as §1

Assay [4] has as its system HeLa. The assay can be described thus: Cytotoxicity against human HeLa cells assessed as decrease in cell survival after 72 hrs by MTT assay. The format is functional, cell-based. In short, it runs like this: (§2)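 HeLa (2000/well), A549 and MRC-5 (5000/well) seeded 20 h before treatment; HL-60 (7000/well) 2 h before. Five concentrations (6.25–100 μM or 3.125–50 μM) from 5 mM DMSO stocks, final DMSO ≤1%, 72 h; survival by MTT. Cisplatin positive control; three independent experiments in triplicate.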
(Tetrazolium dyes change colour on reduction, which living cells bring about.)

The next assay has as its system HL-60. Put plainly: Cytotoxicity against human HL60 cells assessed as decrease in cell survival after 72 hrs by MTT assay. The format is functional, cell-based. The following applies: HL-60, 72 h. In short, it runs like this: as §2
The next assay relates to A549. Put plainly: Cytotoxicity against human A549 cells assessed as decrease in cell survival after 72 hrs by MTT assay. The format is functional, cell-based. The following applies: A549, 72 h. In short, it runs like this: as §2
Another assay relates to MRC5. Put plainly: Cytotoxicity against human MRC5 cells assessed as decrease in cell survival after 72 hrs by MTT assay. The class given is cell-based. The following applies: MRC5, 72 h. In a few lines: as §2
Assay [5] relates to HeLa. The assay can be described thus: Cell cycle arrest in human HeLa cells assessed as accumulation at G2/M phase at 2 times IC50 after 24 hrs by propidium iodide staining-based flow cytometric method. The class given is functional. In a few lines: (§3)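 HeLa cells treated 24 h at IC50 or 2×IC50 (from 72 h assay), fixed in 70% ethanol, stored at –20 °C ≥1 week, RNase A 30 min 37 °C, propidium iodide stained; flow cytometry, 10 000 gated events. Mean ± SD of three independent experiments; one-way ANOVA with Dunnett's post-test, p < 0.05.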
(In flow cytometry, cells or beads pass a laser one at a time.)

For assay [6], the system named is HeLa. The assay can be described thus: Cell cycle arrest in human HeLa cells assessed as decrease in cell levels at G1 phase at IC50 after 24 hrs by propidium iodide staining-based flow cytometric method. The format is functional. In short, it runs like this:
as §3

In assay [7] the test system is HeLa. The assay can be described thus: Cell cycle arrest in human HeLa cells assessed as decrease in cell levels at G1 phase at 2 times IC50 after 24 hrs by propidium iodide staining-based flow cytometric method. The format is functional. In short, it runs like this:
as §3

The test system of assay [8] is HeLa. The assay can be described thus: Cell cycle arrest in human HeLa cells assessed as accumulation at sub-G1 phase at 2 times IC50 after 24 hrs in presence of caspase-3 inhibitor Z-DEVD-FMK by propidium iodide-staining based flow cytometric method. The format is functional. In a few lines: (§4)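 HeLa cells pretreated 2 h with 40 μM peptide caspase inhibitor (Z-DEVD-FMK caspase-3, Z-IETD-FMK caspase-8 or Z-LEHD-FMK caspase-9), then exposed to 2×IC50 compound; subG1 fraction by propidium iodide flow cytometry, compared with samples lacking inhibitor.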

Assay [9] concerns HeLa. The assay can be described thus: Cell cycle arrest in human HeLa cells assessed as accumulation at sub-G1 phase at 2 times IC50 after 24 hrs in presence of caspase-9 inhibitor Z-LEHD-FMK by propidium iodide-staining based flow cytometric method. The format is functional. In a few lines: as §4
Assay [10] relates to HeLa. The assay can be described thus: Downregulation of MMP2 gene expression in human HeLa cells at 10 uM after 24 hrs by RT-qPCR method. The class given is functional, cell-based.
Assay [11] has as its system HeLa. The assay can be described thus: Downregulation of TIMP3 gene expression in human HeLa cells at 10 uM after 24 hrs by RT-qPCR method. The format is functional, cell-based.
Assay [12] deals with HeLa. Put plainly: Upregulation of MMP9 gene expression in human HeLa cells at 10 uM after 24 hrs by RT-qPCR method. The class given is functional, cell-based.
In assay [13] the test system is HeLa. Put plainly: Downregulation of miR-155 expression in human HeLa cells at 10 uM after 24 hrs by RT-qPCR method. The class given is functional, cell-based.
Assay [14] deals with HeLa. Put plainly: Downregulation of miR-133b expression in human HeLa cells at 10 uM after 24 hrs by RT-qPCR method. The class given is functional, cell-based.
Assay [15] concerns Calf thymus DNA. The assay can be described thus: Binding affinity to calf thymus DNA at 10 to 40 uM after 90 mins by UV/visible spectrophotometric analysis. The class given is nucleic-acid assay. The following applies: Bos taurus. In short, it runs like this:
(§5)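 CT-DNA stock in 10 mM Tris-HCl pH 7.9 (A260/A280 1.89–2.01; concentration from ε260 6600 M–1 cm–1). Compound (10, 20 or 40 μM) plus CT-DNA (95 μM) in 40 mM bicarbonate pH 8.4, 37 °C 90 min; spectra 200–800 nm. Hyper/hypochromism at 259 nm from bound versus summed free compound and DNA extinction; triplicate.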

For assay [16], the system named is Calf thymus DNA. The assay can be described thus: Binding affinity to calf thymus DNA assessed as hyperchromism at 10 uM after 90 mins by UV/visible spectrophotometric analysis. The format is nucleic-acid assay. The following applies: Bos taurus. In short, it runs like this:
as §5

For assay [17], the system named is Calf thymus DNA. The assay can be described thus: Binding affinity to calf thymus DNA assessed as hyperchromism at 20 uM after 90 mins by UV/visible spectrophotometric analysis. The format is nucleic-acid assay. The conditions noted are these: Bos taurus. In short, it runs like this:
as §5

Assay [18] relates to Calf thymus DNA. Put plainly: Binding affinity to calf thymus DNA assessed as hyperchromism at 40 uM after 90 mins by UV/visible spectrophotometric analysis. The class given is nucleic-acid assay. The conditions noted are these: Bos taurus. In short, it runs like this: as §5
In assay [19] the test system is Calf thymus DNA. The assay can be described thus: Binding affinity to calf thymus DNA after 90 mins by spectroscopic titration method. The conditions noted are these: Bos taurus. The class given is nucleic-acid assay. In a few lines:
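Compound fixed at 40 μM titrated with CT-DNA (2.2–13 × 10–5 M) in 40 mM bicarbonate pH 8.4 after 90 min at 37 °C; absorbance at 259 nm per DNA level. Kb from slope/intercept ratio of [DNA]/(εa–εf) versus [DNA] plot; triplicate assays.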

The test system of assay [20] is DNA. The assay can be described thus: Induction of Escherichia coli pUC19 DNA cleavage after 90 mins by agarose gel electrophoresis method. The class given is nucleic-acid assay. In a few lines: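 Plasmid pUC19 (from E. coli XL1 blue; 460 ng, 12 nM) incubated with compound (0.05–0.4 mM; from 2 mM DMSO stock) in 20 μL 40 mM bicarbonate pH 8.4 at 37 °C for 90 min; 1% agarose gel in TAE at 80 V, ethidium bromide staining, UV at 312 nm; supercoiled/nicked/linear forms scored.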

The test system of assay [21] is DNA. Put plainly: Reversal of Fe2+-induced Escherichia coli pUC19 DNA cleavage at 1:1 compound to Fe2+ mole ratio after 90 mins by agarose gel electrophoresis method. The format is functional. In short, it runs like this:
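Compound (4 μL of 2 mM) preincubated with FeSO4 (1 or 2 μL of 8 mM; compound:Fe 1:1 or 1:2) in bicarbonate buffer 60 min at 37 °C, then pUC19 added for another 90 min; products resolved on 1% agarose gel, ethidium bromide stained.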

Calls of active or inactive are those of the source. No cut-off for these calls is given here.

As for `Cc1cccc(C(=O)/C=C/c2ccc(C(=O)Nc3nnc(-c4ccc(O)c(O)c4)s3)cc2)c1`, the IC50 – broadly, the concentration needed to halve the response being measured – was 17.2 µM in [1]; 9.63 µM in the assay on HeLa [4]; 8.39 µM in the assay with HL-60; 27.9 µM in the assay with A549; 34.2 µM in the assay with MRC5. Also, the outcome in the assay on HeLa [2], with HeLa [8], in the assay with HeLa [9], with HeLa [13] and in the assay on DNA [20] was inactive. The result with HeLa [3], in the assay with HeLa [5], in the assay on HeLa [6], in the assay on HeLa [7], in the assay on HeLa [10] and in the assay with HeLa [11] was Active. In addition, the result in the assay with HeLa [12], in the assay with HeLa [14], in the assay on Calf thymus DNA [15] and in the assay on DNA [21] was Active. Also, the Activity was -13.7% with Calf thymus DNA [16], -7.36% in the assay with Calf thymus DNA [17] and -4.9% with Calf thymus DNA [18]. For the same compound, the Kb with Calf thymus DNA [19] stood at 0.74 ×10³ /M.
